The source of these data is article PMC3383025 (Molecular Cancer Therapeutics, 2009).

Several values for one entry are separate records, joined by “and”; a condition that tells them apart may be missing. Equal entries are not always repeated. Where two headings read alike, the source gives them in different places.

Series [1] has as its system CWR22Rv1. The experiment in a line: Clonogenic survival assay. Type of series: cell-based, human. The conditions noted are these: loss of 50% clonogenic ability after 48 h exposure.
The conditions of series [2]: cited from earlier work.
For series [3], the system named is LAPC-4. The experiment in a line: Clonogenic survival assay. Type of series: cell-based, human. The conditions noted are these: loss of 50% clonogenic ability after 48 h exposure.
Series [4] concerns LNCaP cells. The experiment in a line: Percentage of cells in cycle, Ki67 flow cytometry. Format: cell-based, human. The conditions noted are these: TG exposure, untreated 91% ± 2%.
The subject of series [5] is AR-specific protein synthesis. Type of series: cell-based, human. An outline of the steps:
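LNCaP cells exposed to 1 µmol/L test compound for 6 or 24 h, then pulsed with S³⁵-methionine for 30 min before lysis. AR was immunoprecipitated from an aliquot of the labelled total protein with N-20 anti-AR antibody and Protein-A agarose beads, then Western blotted. AR-associated radioactivity was captured on X-ray film and quantitated by imaging.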

Series [6] concerns AR mRNA. The series is described as follows: AR mRNA by reverse transcription-PCR. Type of series: cell-based, human. Conditions: LNCaP, LAPC-4 and CWR22Rv1 cells; 1 µmol/L TG, various times.
Series [7] concerns AR protein. The experiment in a line: Western blot analysis of AR protein. Type of series: cell-based, human. Conditions: LNCaP cells; for AR Protein (% of control): after 24 h of exposure to 1 µmol/L.
Series [8] concerns LNCaP. The series is described as follows: Clonogenic survival assay. Conditions: for CC50: read-out: Cell death of LNCaP LC50; for Killing ability LD50: loss of 50% clonogenic ability after 48 h exposure. Format: cell-based, human.
Series [9] deals with total protein synthesis. The series is described as follows: Total protein synthesis, S35-methionine incorporation. Format: cell-based, human. The conditions noted are these: LNCaP; at 24 hours post-TG exposure. An outline of the steps: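 LNCaP cells were treated for 6 or 24 h (1 µmol/L test compound) and labelled with S³⁵-methionine for 30 min before lysis. Incorporation was measured as TCA-precipitable counts and expressed per cell as percent of incorporation in exponentially growing untreated cells.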

The test system of series [10] is VCaP. The experiment in a line: Clonogenic survival assay. Format: cell-based, human. The conditions noted are these: loss of 50% clonogenic ability after 48 h exposure.
Series [11] concerns MDA-PC-2b. The experiment in a line: Clonogenic survival assay. Type of series: cell-based, human. The conditions noted are these: loss of 50% clonogenic ability after 48 h exposure.
Series [12] concerns LNCaP cells. The series is described as follows: Intracellular free Ca+2. The conditions noted are these: for Intracellular free calcium: 10 min after exposure to 1 µmol/L, starting concentration ~40 nmol/L. Format: cell-based, human.
For series [13], the system named is IRE1-dependent XBP-1 processing. The series is described as follows: ER stress: IRE1-dependent XBP-1/venus processing, fluorescent cells. Type of series: cell-based, human.
Series [14] concerns LNCaP cells. The conditions noted are these: over the next 18 to 36 hours after return to baseline; cited from earlier work.
The test system of series [15] is androgen ablation refractory human prostate cancer lines. The experiment in a line: Clonogenic survival assay, each of the five lines. Format: cell-based. The conditions noted are these: LNCaP, LAPC-4, VCaP, MDA-PCa-2b, CWR22Rv1. An outline of the steps: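 Clonogenic survival of each prostate cancer line after 48 h exposure to a concentration series of test compound. LD₅₀ is the nmol/L concentration causing 50% loss of clonogenic ability.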

Series [16] concerns the target rabbit skeletal muscle SERCA pump (Oryctolagus cuniculus, UniProt P04191). The experiment in a line: SERCA pump activity inhibition. Format: biochemical.

Chain of rabbit skeletal muscle SERCA pump (P04191 1-994 isoform P04191-2): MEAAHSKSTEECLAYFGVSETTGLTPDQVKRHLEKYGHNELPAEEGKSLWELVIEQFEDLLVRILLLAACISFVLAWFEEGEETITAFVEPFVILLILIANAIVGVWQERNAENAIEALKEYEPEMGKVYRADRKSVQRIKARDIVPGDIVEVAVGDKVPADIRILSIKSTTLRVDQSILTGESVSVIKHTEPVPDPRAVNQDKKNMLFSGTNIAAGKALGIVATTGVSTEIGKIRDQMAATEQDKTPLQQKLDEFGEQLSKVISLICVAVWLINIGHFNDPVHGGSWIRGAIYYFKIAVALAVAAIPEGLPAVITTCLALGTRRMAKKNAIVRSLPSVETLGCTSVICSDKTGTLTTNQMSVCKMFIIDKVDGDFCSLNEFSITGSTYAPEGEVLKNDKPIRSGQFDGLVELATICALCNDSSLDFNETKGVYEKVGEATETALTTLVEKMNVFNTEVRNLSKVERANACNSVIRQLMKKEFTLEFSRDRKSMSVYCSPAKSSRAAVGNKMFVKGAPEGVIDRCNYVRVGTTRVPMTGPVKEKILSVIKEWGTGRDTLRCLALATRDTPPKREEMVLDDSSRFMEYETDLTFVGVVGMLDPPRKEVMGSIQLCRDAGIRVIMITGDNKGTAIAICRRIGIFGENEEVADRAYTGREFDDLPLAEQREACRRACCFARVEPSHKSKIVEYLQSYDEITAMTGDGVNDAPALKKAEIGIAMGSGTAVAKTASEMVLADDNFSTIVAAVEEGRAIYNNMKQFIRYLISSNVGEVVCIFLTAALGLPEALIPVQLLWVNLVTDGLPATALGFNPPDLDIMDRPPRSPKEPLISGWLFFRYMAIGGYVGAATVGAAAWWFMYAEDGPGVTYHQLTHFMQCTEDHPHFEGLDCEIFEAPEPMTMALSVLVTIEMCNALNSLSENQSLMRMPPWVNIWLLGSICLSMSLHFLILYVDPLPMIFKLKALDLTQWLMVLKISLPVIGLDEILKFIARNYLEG

Consider `C/C=C(/C)C(=O)O[C@H]1C(C)=C2[C@H]([C@@H]1OC(=O)CCCCCCC)[C@@](C)(OC(C)=O)C[C@H](OC(=O)CCC)[C@@]1(O)[C@H]2OC(=O)[C@@]1(C)O` [TG, Thapsigargin, reference compound], for which the “Killing ability LD50” value in series [1] was 38 ± 9 nmol/L; in series [3], 25 ± 6 nmol/L; in series [8] (LNCaP), 10 nmol/L and 10 ± 5 nmol/L; in [10], 20 ± 7 nmol/L; in series [11] it was 43 ± 12 nmol/L. Moreover, the “host toxicity on systemic administration” value in series [2] was “cannot be given systemically without host toxicity”. Further, the figures for the “Ki67+ cells” value in series [4] (24 hours) and in [4] (48 hours) were 25% ± 8% and above 10%, respectively. In series [5] (LNCaP cells, 1 µmol/L TG), the “decrease in rate of AR-specific protein synthesis” value is reported as above 90%. Besides, the “inhibition of AR-specific protein synthesis” value in [5] (LNCaP, at 24 hours post-TG exposure) was above 90%. In addition, the “change in AR mRNA” value in series [6] is reported as “no change”. In series [7], the “AR Protein (% of control)” value is 10 ± 2 % of control. For the same molecule, the “depletion of AR protein” value in series [7] (by 24 hours of TG exposure) came out at 90%. Besides, the CC50 in series [8] (Homo sapiens, LNCaP, 48 h) was 10 ± 5 nM. Further, in series [9], the “inhibition of general protein synthesis” value was above 60%. Further, the Intracellular free calcium in series [12] is 441 ± 35 nmol/L. In addition, the “initial increase in Cai” value in [12] (from ~40 nmol/L, within minutes) is above 300 nmol/L. Besides, in series [13] (XBP-1/venus-transfected LNCaP and CWR22Rv1, 500 µmol/L TG, by 24 hours), the “percent of fluorescent (ER-stressed) cells” value is listed as above 80%. Also, the “delayed sustained increase in Cai” value in [14] was above 1 µmol/L. For the same molecule, in [15], the “LD50 for each of the lines” value was below 100 nmol/L. The IC50 in series [16] was found to be 13 ± 2 nM.

In the case of leucyl-12ADT [Analog L12ADT], the “Killing ability LD50” value in [1] was determined as 34 ± 16 nmol/L; in [3], 32 ± 9 nmol/L; in series [8] (LNCaP) it was 14 ± 8 nmol/L; in [10] it was 25 ± 11 nmol/L; in [11], 42 ± 5 nmol/L. Moreover, the “AR Protein (% of control)” value in series [7] was 8 ± 4 % of control. Moreover, in series [8] (after 48 h of exposure), the CC50 worked out at 14 ± 8 nM. In addition, in [12], the Intracellular free calcium was 414 ± 44 nmol/L. For the same molecule, the “cells with IRE1-dependent XBP-1 processing (flow cytometric GFP)” value in series [13] (LNCaP, 500 nmol/L, within 24 h) is listed as “all cells”.

For alanyl-12ADT [Analog A12ADT], the “Killing ability LD50” value in series [1] was 38 ± 11 nmol/L; in series [3], 28 ± 7 nmol/L; in series [8] (LNCaP), 8 ± 4 nmol/L; in series [10] it was 23 ± 9 nmol/L; in series [11], 40 ± 6 nmol/L. Besides, the “AR Protein (% of control)” value in [7] was 15 ± 4 % of control. The CC50 in series [8] (after 48 h of exposure) amounted to 8 ± 4 nM. Also, in [12], the Intracellular free calcium came to 410 ± 45 nmol/L.

Regarding `C/C=C(/C)C(=O)O[C@H]1C(C)=C2[C@H]([C@@H]1OC(=O)CCCCCCC)[C@@](C)(OC(C)=O)C[C@H](OC(=O)CCCCCCCCCCCN)[C@@]1(O)[C@H]2OC(=O)[C@@]1(C)O` [Analog 12ADT, 8-O-(12-dodecanyl)-8-O-debutanoyl TG], the “Killing ability LD50” value was 85 ± 27 nmol/L in series [1]; 80 ± 19 nmol/L in series [3]; 55 ± 12 nmol/L in [8] (LNCaP); 67 ± 25 nmol/L in series [10]; 95 ± 35 nmol/L in series [11]. Moreover, in series [2], the “host toxicity on systemic administration” value was “cannot be given systemically without host toxicity”. Besides, the “AR Protein (% of control)” value in series [7] was 14 ± 3 % of control. Moreover, the CC50 in series [8] (after 48 h of exposure) is 55 ± 12 nM. Also, the Intracellular free calcium in series [12] was 369 ± 23 nmol/L.

In the case of `C/C=C(/C)C(=O)O[C@H]1C(C)=C2[C@H]([C@@H]1OC(=O)CCCCCCC)[C@@](C)(OC(C)=O)C[C@H](OC(=O)CCCCCCCCCCCNC(=O)C[C@H](N)C(=O)O)[C@@]1(O)[C@H]2OC(=O)[C@@]1(C)O` [Analog D12ADT, asparty-12ADT], the “Killing ability LD50” value in [1] is on record as 39 ± 7 nmol/L; in series [3], 55 ± 9 nmol/L; in [8] (LNCaP), 40 ± 12 nmol/L; in series [10], 70 ± 18 nmol/L; in series [11] it was 51 ± 12 nmol/L. Further, the “AR Protein (% of control)” value in series [7] is on record as 11 ± 6 % of control. In addition, the CC50 in series [8] (after 48 h of exposure) worked out at 40 ± 12 nM. Besides, in series [12], the Intracellular free calcium was determined as 385 ± 40 nmol/L.
